Laboratory results published in publication PMC4979993 (Nature structural & molecular biology, 2011).
Values joined by “and” are separate entries in the source; they are usually repeats but may differ in a detail not shown here. Identical values can stand only once. “Also recorded” adds a separate entry of the source.

Tests used:
Aβ1–40 fibril formation [1] = experiment: Bulk aggregation / fibril formation of Aβ1–40; type: biochemical; settings: HiLyteFluor488 or HiLyteFluor647 label, control experiments
Aβ1–40 [2] = experiment: TIRFM imaging of species in Aβ1–40 aggregation; type: biochemical
Summary of the method: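 Dual-label HiLyteFluor488/HiLyteFluor647 Aβ1–40 (monomer stocks in pH 12 NaOH, ice-sonicated 30 min) diluted into SSPE pH 7.4. Incubated 24 h at 37 °C with 200 rpm agitation. Human serum-derived clusterin was added at 4 h where used. Species on surface imaged by two-colour TIRFM (488 and 633 nm excitation, split-EMCCD, 7.9 frames s⁻¹). Sizes compared by two-sample, two-tailed, independent t-test.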

amyloid fibrils = settings: previous bulk measurements; cited from earlier work
[3] = cited from earlier work
Aβ1–40 [4] = experiment: cTCCD single-molecule analysis of Aβ1–40 aggregation; type: biochemical
Summary of the method: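 Equimolar HiLyteFluor488- and HiLyteFluor647-labeled Aβ1–40 (2 μM) in SSPE pH 7.4, 37 °C, 200 rpm agitation; with or without clusterin at 1:1 molar. Sampled every 2–3 h and diluted to picomolar for two-colour confocal coincidence detection (1 ms bins, stage scanned 200 µm s⁻¹). Coincident bursts were scored as oligomers. Apparent size came from their brightness relative to non-coincident monomer bursts; n=3.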

Aβ1–40 fibrils = Aβ1–40 fibrils (Homo sapiens, UniProt P05067); experiment: cTCCD analysis of disaggregation of Aβ1–40 fibrils; type: biochemical; settings: for ΔG° (dimer) / ΔG° (larger oligomer): from steady state apparent size distributions
Summary of the method: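 Fibrils grown statically from 8 μM labeled Aβ1–40, 72 h, 37 °C. Pelleted at ~10,000×g for 30 min, washed twice in SSPE pH 7.4, then resuspended. Where used, AlexaFluor647-labeled human serum clusterin was incubated with fibrils 12–16 h at 21 °C and unbound removed by centrifugation (100–200 nM bound). Released species tracked by cTCCD to plateau (~50 h). Rates fitted with monomolecular dissociation functions.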

Aβ1–40 fibril formation [5] = settings: cited from earlier work
Aβ1–40 oligomers = experiment: Formation and persistence of clusterin:Aβ complexes; type: binding
Summary of the method: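 HiLyteFluor488 or HiLyteFluor647-labeled Aβ1–40, from NaOH-solubilised monomer in SSPE pH 7.4, is aggregated at 37 °C, 200 rpm, with AlexaFluor647-labeled human serum clusterin at 1:1 molar ratio, or released from pre-formed clusterin-bound fibrils. Complexes are diluted to […] at 21 °C and sampled over time by two-colour coincidence detection (cTCCD). Persistence is compared by two-tailed t-tests.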

[6] = Disaggregation, without clusterin, n=3, s.d.
[7] = Disaggregation, without clusterin, n=12, s.d.
[8] = without clusterin, disaggregation, n=12
[9] = with clusterin, disaggregation, n=8

In the case of amyloid-β1–40 [Aβ1–40], the “effect of fluorophores on bulk aggregation behavior” value (Aβ1–40 fibril formation [1]) is given as “neither fluorophore had any appreciable effect on the bulk aggregation behavior”, the “average size of species present” value (Aβ1–40 [2]; 2 μM Aβ1–40 without clusterin, 24 h aggregation, s.e.m.) is given as 1400 ± 200 nm and the “free energy of the formation of amyloid fibrils” value (amyloid fibrils) is given as “–36 kJ mol^−1”. For the same substance, the “Aβ1–40 clearance time in vivo” value [3] was ~ 14 h, the “Aβ1–40 production time in vivo” value [3] was ~ 15 h and the “oligomers as share of total number of molecules” value (Aβ1–40 [4]; 30 nM Aβ1–40, 37 °C) was “approximately 1%”. For the same substance, the “concentration of oligomers formed” value (Aβ1–40 [4]; 30 nM Aβ1–40, SSPE pH 7.4, 37 °C, agitation) was 300 pM, the “distribution of apparent oligomer sizes” value (Aβ1–40 [4]; 600 nM – 2 µM and 30 nM, aggregation and disaggregation) was “decreased exponentially with increasing apparent size; also recorded: effectively the same as that formed at a concentration of 30 nM; also recorded: approximately exponential decrease with apparent size” and the “oligomers as share of total molecules at peak” value (Aβ1–40 [4]; 2 μM Aβ1–40, 37 °C) was “approximately 1%”. The “decrease in monomer concentration during growth phase of fibril formation” value (Aβ1–40 [4]; 2 μM Aβ1–40, 37 °C, agitation) was 75%, the “peak concentration of stable oligomeric species” value (Aβ1–40 [4]; 2 μM Aβ1–40, SSPE pH 7.4, 37 °C, agitation) was ~ 20 nM and the “ΔG° (dimer)” value (Aβ1–40 [4]; Aggregation, without clusterin, from steady state apparent size distributions, n=4, s.d.) was −23.0 ± 2.9 (4) kJ mol^−1. The “range of oligomer sizes formed” value (Aβ1–40 [4]; cTCCD, apparent size) was “dimers to 50mers”, the “stability of the majority of soluble oligomeric species” value (Aβ1–40 [4]; ~25–50 pM, 21 °C) was “over three” and the “ΔG° (dimer)” value (Aβ1–40 fibrils; [6]) was −18.2 ± 0.5 (3) kJ mol^−1. For the same substance, the “ΔG° (larger oligomer)” value (Aβ1–40 fibrils; [7]) was −38.9 ± 2.7 (12) kJ mol^−1, the “ΔH° (dimer)” value (Aβ1–40 fibrils; [6]) was −43.8 ± 24.5 (3) kJ mol^−1 and the “ΔS° dimer” value (Aβ1–40 fibrils; [6]) was −80.8 ± 83.5 (3) kJ mol^−1. For the same substance, the “ΔH° (larger oligomer)” value (Aβ1–40 fibrils; [7]) was −29.1 ± 0.3 (12) kJ mol^−1, the “ΔS° larger than dimer” value (Aβ1–40 fibrils; [7]) was 28.3 ± 1.1 (12) kJ mol^−1 and the “Final concentration of all species” value (Aβ1–40 fibrils; [8]) was 270 ± 20 (12) nM. For the same substance, the “Final concentration of oligomeric species” value (Aβ1–40 fibrils; [8]) was 0.16 ± 0.06 (12) nM.
For “clusterin: extracellular chaperone protein, extracted from human serum”, the “reduction in average size of species present” value (Aβ1–40 [2]; 2 μM Aβ1–40, 24 h aggregation, 2 µM clusterin added at 4 h, P-value 0.01) is listed as “approximately 50%”, the “effect on distribution of the sizes of Aβ1–40 oligomers” value (Aβ1–40 [4]; in presence of clusterin) is listed as “not substantially altered” and the “effect on fibril formation, bulk measurements” value (Aβ1–40 fibril formation [5]) is listed as “strongly inhibits fibril formation”. For the same substance, the “binding to soluble oligomers” value (Aβ1–40 oligomers; all oligomers found during aggregation and disaggregation) was “all of which interact with clusterin to form long-lived, stable complexes; also recorded: binds to all members of the ensemble of soluble oligomers”, the “persistence of clusterin:Aβ complexes” value (Aβ1–40 oligomers; formed at 100 nM, after dilution at picomolar concentrations) was “over 200 h” and the “ΔG° (dimer)” value (Aβ1–40 fibrils; Disaggregation, with clusterin, n=4, s.d.) was −25.8 ± 2.6 kJ mol^−1 and −25.8 ± 2.6 (4) kJ mol^−1. The “ΔG° (larger oligomer)” value (Aβ1–40 fibrils; Disaggregation, with clusterin, n=12, s.d.) was −43.9 ± 1.0 kJ mol^−1 and −43.9 ± 1.0 (12) kJ mol^−1, the “effect on rate and extent of fibril disaggregation” value (Aβ1–40 fibrils; clusterin bound to Aβ fibrils) was “decrease both the rate and the extent of fibril disaggregation” and the “Rate of clusterin release” value (Aβ1–40 fibrils; with clusterin, disaggregation of fibrils, n=3, s.e.m.) was “(9.8 ± 0.9)×10^−7 (3) s^−1”. For the same substance, the “Final soluble clusterin concentration” value (Aβ1–40 fibrils; with clusterin, disaggregation, n=3) was 90 ± 14 (3) nM, the “Final concentration of all species” value (Aβ1–40 fibrils; [9]) was 120 ± 20 (8) nM and the “Final concentration of oligomeric species” value (Aβ1–40 fibrils; [9]) was 0.42 ± 0.1 (8) nM. For the same substance, the “effect on monomer concentration” value (Aβ1–40 fibrils; with vs without clusterin, plateau region, n=8, P-value 0.0003, t-test) was “decreased monomer concentration” and the “effect on oligomer concentration / total oligomer population” value (Aβ1–40 fibrils; with vs without clusterin, plateau region, n=8, P-value 0.002, t-test) was “increased oligomer concentration; also recorded: increase in the total oligomer population”.
